This is an account of results in ChEMBL document CHEMBL1139475, “Structural, mutagenic, and kinetic analysis of the binding of substrates and inhibitors of human phenylethanolamine N-methyltransferase” (J Med Chem, 2005).

Data set [1] addresses T1, Phenylethanolamine N-methyltransferase (Homo sapiens, UniProt P11086).
T1 sequence (P11086 whole entry): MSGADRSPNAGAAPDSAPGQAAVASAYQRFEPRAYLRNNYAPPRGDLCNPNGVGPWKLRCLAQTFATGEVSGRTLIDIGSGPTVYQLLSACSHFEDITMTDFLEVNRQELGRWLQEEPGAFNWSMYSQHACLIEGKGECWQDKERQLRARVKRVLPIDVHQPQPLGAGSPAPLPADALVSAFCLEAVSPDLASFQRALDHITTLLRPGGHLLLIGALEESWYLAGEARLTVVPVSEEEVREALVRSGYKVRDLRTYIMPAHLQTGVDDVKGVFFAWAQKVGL
Briefly: Activity of human wild type PNMT assessed as phenylethanolamine methylation.

Data set [2] deals with Phenylethanolamine N-methyltransferase (Homo sapiens, UniProt P11086, D267N). In words: (§1) Activity of human PNMT D267N mutant assessed as phenylethanolamine methylation. Put shortly:
(§2)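 C-terminally His6-tagged human PNMT mutants made by site-directed mutagenesis, expressed in E. coli BL21(DE3)-pLysS, and purified by Ni affinity then gel filtration. Steady-state kinetics used 50 mM potassium phosphate pH 8.0 with [3H]-AdoMet and phenylethanolamine, each varied between 0.3 and 3 × Km. Incubation was 30 min at 30 °C, quenched with borate pH 10, extracted into toluene/isoamyl alcohol, and counted by scintillation.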

In data set [3] the target is Phenylethanolamine N-methyltransferase (Homo sapiens, UniProt P11086, V53A). In words: (§3) Activity of human PNMT V53A mutant assessed as phenylethanolamine methylation. The method in brief:
as §2

The target of data set [4] is Phenylethanolamine N-methyltransferase (Homo sapiens, UniProt P11086, K57A). In words: (§4) Activity of human PNMT K57A mutant assessed as phenylethanolamine methylation. The method in brief:
as §2

For data set [5], the target named is Phenylethanolamine N-methyltransferase (Homo sapiens, UniProt P11086, E219A). Briefly: (§5) Activity of human PNMT E219A mutant assessed as phenylethanolamine methylation. The method in brief:
as §2

Data set [6] has as its target Phenylethanolamine N-methyltransferase (Homo sapiens, UniProt P11086, D267A). In words: Activity of human PNMT D267A mutant assessed as phenylethanolamine methylation.
Data set [7] is described as follows: Binding affinity to human PNMT-S-adenosyl-L-methionine complex.
In data set [8] the target is T1, Phenylethanolamine N-methyltransferase. Briefly: Binding affinity to human free PNMT.
Substrate in data set [9]: NCC(O)c1ccc(Cl)c(Cl)c1
The data set is described as §3. The method in brief:
as §2

Substrate in data set [10]: C[S+](CC[C@H](N)C(=O)[O-])C[C@H]1O[C@@H](n2cnc3c(N)ncnc32)[C@H](O)[C@@H]1O
The description is as §3. The method in brief: as §2

Substrate in data set [11]: NCC(O)c1ccc(Cl)c(Cl)c1
Described as §1. Put shortly:
as §2

Substrate in data set [12]: C[S+](CC[C@H](N)C(=O)[O-])C[C@H]1O[C@@H](n2cnc3c(N)ncnc32)[C@H](O)[C@@H]1O
The data set is described as §1. Put shortly:
as §2

Substrate in data set [13]: NCC(O)c1ccc(Cl)c(Cl)c1
The settings on record: Homo sapiens.

Substrate in data set [14]: C[S+](CC[C@H](N)C(=O)[O-])C[C@H]1O[C@@H](n2cnc3c(N)ncnc32)[C@H](O)[C@@H]1O
The settings on record: Homo sapiens.

Substrate in data set [15]: NCC(O)c1ccc(Cl)c(Cl)c1
To be noted: Homo sapiens. The source holds these as a separate data set.

Substrate in data set [16]: C[S+](CC[C@H](N)C(=O)[O-])C[C@H]1O[C@@H](n2cnc3c(N)ncnc32)[C@H](O)[C@@H]1O
The settings on record: Homo sapiens. This is another data set of the same source.

Substrate in data set [17]: NCC(O)c1ccc(Cl)c(Cl)c1
The data set is described as §5. Put shortly:
as §2

Substrate in data set [18]: C[S+](CC[C@H](N)C(=O)[O-])C[C@H]1O[C@@H](n2cnc3c(N)ncnc32)[C@H](O)[C@@H]1O
The data set is described as §5. The method in brief:
as §2

Substrate in data set [19]: NCC(O)c1ccc(Cl)c(Cl)c1
The description is as §4. The method in brief: as §2

Substrate in data set [20]: C[S+](CC[C@H](N)C(=O)[O-])C[C@H]1O[C@@H](n2cnc3c(N)ncnc32)[C@H](O)[C@@H]1O
The data set is described as §4. The method in brief:
as §2

Broadly, the Kd is the equilibrium constant for the complex coming apart. One may read the Ki as the dissociation constant of the complex between target and ligand, obtained from inhibition or displacement. Lower therefore signals tighter binding. The term Km denotes the substrate concentration at which the rate is half of its maximum.

Changes are numbered by the printed parent chain. Names may count otherwise.

Chain of Phenylethanolamine N-methyltransferase (Homo sapiens, UniProt P11086, K57A) (P11086 whole entry K57A): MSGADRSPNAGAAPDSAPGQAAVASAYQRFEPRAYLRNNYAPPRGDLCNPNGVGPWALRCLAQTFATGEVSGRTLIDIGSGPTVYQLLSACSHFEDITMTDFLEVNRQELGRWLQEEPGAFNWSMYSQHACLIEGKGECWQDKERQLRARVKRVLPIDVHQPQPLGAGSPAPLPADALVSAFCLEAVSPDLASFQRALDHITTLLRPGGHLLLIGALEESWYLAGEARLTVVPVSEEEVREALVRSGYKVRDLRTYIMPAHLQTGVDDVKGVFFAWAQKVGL
Chain of Phenylethanolamine N-methyltransferase (Homo sapiens, UniProt P11086, V53A) (P11086 whole entry V53A): as the sequence (P11086 whole entry K57A) above, with V53A, A57K counted along it
Chain of Phenylethanolamine N-methyltransferase (Homo sapiens, UniProt P11086, D267N) (P11086 whole entry D267N): as the sequence (P11086 whole entry K57A) above, with A57K, D267N counted along it
Chain of Phenylethanolamine N-methyltransferase (Homo sapiens, UniProt P11086, D267A) (P11086 whole entry D267A): as the sequence (P11086 whole entry K57A) above, with A57K, D267A counted along it
Chain of Phenylethanolamine N-methyltransferase (Homo sapiens, UniProt P11086, E219A) (P11086 whole entry E219A): as the sequence (P11086 whole entry K57A) above, with A57K, E219A counted along it

For `C[S+](CC[C@H](N)C(=O)[O-])C[C@H]1O[C@@H](n2cnc3c(N)ncnc32)[C@H](O)[C@@H]1O` (stereo not given in full) [ADEMETIONINE], the Kd in data set [1] was determined as 4.8 µM; in data set [2] it was 7.5 µM; in data set [3], 7.1 µM; in data set [4] it was 10.7 µM; in data set [5], 7.5 µM; in [6], 11 µM.
On to `CC(N)c1cccc(Cl)c1Cl` (stereo not given), for which the figures for the inhibition constant (Ki) in data set [7] and in data set [8] were 0.072 µM and 1.33 µM, respectively.

B1: Phenylethanolamine N-methyltransferase (Homo sapiens), P11086 V53A (protein)
chain: T1 sequence (P11086 whole entry) with V53A
Regarding B1, the Km in data set [9] came to 1630 µM; in data set [10] it was 9.6 µM.

B2: Phenylethanolamine N-methyltransferase (Homo sapiens), P11086 D267N (protein)
chain: T1 sequence (P11086 whole entry) with D267N
As for B2, the values for the Km in data set [11] and in data set [12] were 1640 µM and 7.1 µM, respectively.

B3: Phenylethanolamine N-methyltransferase (Homo sapiens), P11086 (protein)
chain: T1 sequence (P11086 whole entry)
For B3, the Km in data set [13] was found to be 100 µM; in [14], 1.2 µM.

B4: Phenylethanolamine N-methyltransferase (Homo sapiens), P11086 D267A (protein)
chain: T1 sequence (P11086 whole entry) with D267A
Turning to B4, the values for the Km in [15] and in data set [16] were 2050 µM and 2.4 µM, respectively.

B5: Phenylethanolamine N-methyltransferase (Homo sapiens), P11086 E219A (protein)
chain: T1 sequence (P11086 whole entry) with E219A
On to B5, for which the Km was found to be 580 µM in data set [17] and 7.1 µM in [18].

B6: Phenylethanolamine N-methyltransferase (Homo sapiens), P11086 K57A (protein)
chain: T1 sequence (P11086 whole entry) with K57A
Regarding B6, the Km in [19] stood at 1310 µM; in data set [20], 11.7 µM.
